Screening data: PubChem, several laboratories
ARNT-TACC3 inh – disruptors of ARNT/TACC3 protein interaction, primary screen, biochemical, AlphaScreen, single concentration. AlphaScreen His-ARNT PAS-B/GST-TACC3 binding, luminescence; TACC3 fragment carries E629A point mutation. inhibition, % at 9.99 µM. 390,000 compounds, 0.66% hits;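 active = mean inhibition of replicates at least 50% and at least half of replicates each reaching 50%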
XiGFP reactiv – activators of inactive X chromosome reactivation, primary screen, imaging, XiGFP fibroblasts, GFP high-content imaging, set 2. activation, % at 7.58 µM. XiGFP mouse fibroblasts, % GFP-positive cells imaging, 3 d; cells co-treated with 5-aza-dC sensitizer; scaled so ellipticine positive control = 100%. 360,000 compounds, 0.055% hits;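 active = mean normalized replicate activation at least 10% and every replicate at or above 10%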
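Material: XiGFP fibroblasts, SV40-immortalized. Buffer or medium: DMEM plus 5-aza-dC sensitizer. Compound: single concentration per compound, delivered by pin transfer. Times: 3 days compound exposure. Controls: ellipticine 6 µM.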
SR-BI uptake up – activators of SR-BI mediated DiI-HDL uptake, primary screen, ldlA[mSR-BI] CHO cells, DiI fluorescence; 3 h; 100 = double the neutral-control signal; activation, % at 12.5 µM; 320,000 compounds, 0.096% hits; AID 504775, 2011;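 active = mean replicate activation of at least 60% and every replicate at or above 60%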
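Test system: SR-BI-overexpressing, LDLR-lacking CHO cells; Also added: labelled HDL, 10 µg/mL; Measured by: bottom-read cell fluorescence after medium removal, ex 550/em 595 nm; Timing: 3 h uptake period with compound, 37 °C; Buffer or medium: F12, 0.5% BSA, 25 mM HEPES; Doses: single compound concentration, delivered by pin transfer.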
NSD2 inh – NSD2 histone methyltransferase inhibitors, primary screen, biochemical, AlphaScreen, single concentration, set 2; inhibition, % at 12.5 µM; NSD2 peptide methylation, 120 min; AID 743445, 2014; Histone-lysine N-methyltransferase NSD2 (Homo sapiens), O96028; 310,000 compounds, 0.54% hits; in the data active = inhibition above about 50%
HGIII-sPLA2 inh – human group III sPLA2 inhibitors, primary screen, biochemical, QFRET, BODIPY PC-A2 liposome substrate | Group 3 secretory phospholipase A2 (Homo sapiens), Q9NZ20 | QFRET BODIPY PC-A2 liposome hydrolysis, fluorescence | inhibition, % at 12.2 µM | 370,000 compounds, 0.56% hits;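 active = inhibition above mean plus 3 SD of compounds lying within the high and low control bounds, cut at about 19% in these data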
SR-BI HDL uptake – inhibitors of SR-BI mediated HDL lipid uptake, primary screen, ldlA[mSR-BI] cells, fluorescence, single point; ldlA[mSR-BI] CHO cells, DiI-HDL uptake fluorescence, 3 h; 320,000 compounds, 0.96% hits; inhibition, % at 12.5 µM;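 active = mean replicate inhibition of at least 70% and a set share of replicates each scoring 70 or more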
Large screens that a line does not name were inactive. The list is not random: actives were taken first. Their share in the collection is about 2%.

CCOc1cccc(C2c3c(oc4ccccc4c3=O)C(=O)N2c2ccccn2)c1 (centres undefined)	none (no result: ARNT-TACC3 inh, SR-BI uptake up, NSD2 inh, SR-BI HDL uptake)
CCCCNC(=S)NNC(=O)CCn1cc(C)cn1	none
O=C(NNC(=O)c1ccc2ccccc2c1O)c1cccs1	SR-BI HDL uptake 106 (no result: ARNT-TACC3 inh)
COc1ccc2c(c1)CCC(C)N2S(=O)(=O)c1ccc(C2CNC(=O)C2)cc1 (centres undefined)	none (no result: ARNT-TACC3 inh, XiGFP reactiv)
COc1ccc(/C=N/n2c(-c3ccccc3)n[nH]c2=S)cc1	none
CCc1nc(SCC(=O)N2CCCCCC2)c2c(=O)n(C)c(=O)n(C)c2n1	none
O=C(COc1ccccc1/C=C1/NC(=O)NC1=O)Nc1ccccc1	none (no result: NSD2 inh)
O=C(NNC(=O)c1ccccn1)c1cccc([N+](=O)[O-])c1	ARNT-TACC3 inh 67
N#CC(c1cccc(Cl)c1)c1ccc2c(C(F)(F)F)cc(C(F)(F)F)nc2n1 (centres undefined)	SR-BI HDL uptake 117 (no result: XiGFP reactiv)
Cc1ccccc1NC(=O)CCC(=O)N/N=C/c1cc([N+](=O)[O-])ccc1O	none
COC(=O)c1c(-c2ccc(N(C)C)cc2)sc2ccc(OC)cc12	SR-BI HDL uptake 79 (no result: NSD2 inh)
O=C(COC(=O)c1cc([N+](=O)[O-])ccc1N1CCOCC1)c1ccc(OC(F)F)cc1OC(F)F	SR-BI HDL uptake 76
COc1ccc2sc(-c3ccc(N(C)C)cc3)c(-c3cnc(OC)nc3)c2c1	SR-BI HDL uptake 82 (no result: NSD2 inh)
C[C@H](CO)N1C[C@H](C)[C@@H](CN(C)S(=O)(=O)c2cn(C)cn2)OCCCC[C@H](C)Oc2ccc(NC(=O)Nc3ccc(F)cc3)cc2C1=O	none (no result: SR-BI uptake up, NSD2 inh, HGIII-sPLA2 inh, SR-BI HDL uptake)
O=C(CN(Cc1ccccc1Cl)S(=O)(=O)c1ccc(Cl)cc1)N/N=C/c1ccc(C(=O)O)cc1	ARNT-TACC3 inh 51 (no result: SR-BI uptake up)
C=CCn1c(Cc2nc3ccccc3[nH]2)n[nH]c1=S	ARNT-TACC3 inh 49 (no result: XiGFP reactiv)
COc1ccc(C(=O)Nc2cc(=O)[nH]c3ncnn23)cc1	none (no result: SR-BI uptake up, NSD2 inh, SR-BI HDL uptake)
FC(F)Oc1ccc(/C=N/c2c(-c3ccc(OC(F)F)cc3)nc3n2CCS3)cc1	SR-BI HDL uptake 74 (no result: XiGFP reactiv)
CCOC(=O)N1CCN(C2=C(NS(=O)(=O)c3ccc(C)cc3)C(=O)c3ccccc3C2=O)CC1	NSD2 inh 64
COc1ccc2sc(-c3ccc(SC)cc3)c(-c3ccc(O)cc3)c2c1	SR-BI HDL uptake 76 (no result: ARNT-TACC3 inh, NSD2 inh)
N#Cc1ccccc1NC(=O)C1SC(=Nc2ccccc2)C(C(=O)Nc2ccc(Cl)cc2)=C1N (centres undefined)	SR-BI HDL uptake 108 (no result: NSD2 inh)
Cc1cc(NC(=O)c2ccccc2)ccc1NC(=O)Cc1ccccc1	none
COc1ccc(OCC(=O)NCCNC(=O)c2ccccn2)cc1	none
Cc1nnc(NC(=O)CSc2ccc3nnc(-c4ccccn4)n3n2)s1	none (no result: NSD2 inh)
COc1ccc(CNC(=O)COC(=O)c2[nH]c(C)c(C(C)=O)c2C)cc1OC	none
CC(Sc1nc(-c2ccccc2)cc(C(F)(F)F)n1)C(=O)N1CCOCC1 (centres undefined)	SR-BI HDL uptake 93 (no result: ARNT-TACC3 inh, XiGFP reactiv)
C=CCCC(=O)Nc1ccc(Br)cn1	SR-BI HDL uptake 89
CC1(C)Cc2c(sc3ncnc(NN)c23)CO1	ARNT-TACC3 inh 47
Cc1nn(-c2ccccc2)c(C)c1/C=N/NC(=O)c1cc(-c2cccs2)[nH]n1	SR-BI HDL uptake 80
O=C(CSc1nc(-c2ccc(F)cc2)cc(C(F)(F)F)n1)NCCN1CCOCC1	SR-BI HDL uptake 73 (no result: XiGFP reactiv)
CN1C(=O)c2cc(NC(=O)c3cscn3)ccc2OC[C@H]2O[C@H](CC(=O)N3CCOCC3)CC[C@H]21	none (no result: SR-BI uptake up, NSD2 inh, HGIII-sPLA2 inh, SR-BI HDL uptake)
CC(=O)Nc1ccc(Nc2nc(-c3sc(C)nc3C)cs2)cc1	SR-BI HDL uptake 74
